pIC50: −log10 of the molar value.
organism: Rattus norvegicus; assay: Inhibitory activity against the PDGF-induced proliferation of rat aortic smooth muscle cell (RAoSMC); format: functional, organism-based
Summary of the method: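 Smooth muscle cells isolated from rat thoracic aorta, kept in DMEM with 10% FBS. Seeded in triplicate at 1×10³ cells/well and grown 24 h, then starved in 0.2% FBS for 72 h. Treated for 48 h in DMEM with PDGF (5 ng/mL) and 5% FBS. Proliferation read by WST-1 uptake (colorimetric); IC50 derived by comparison with mycophenolic acid standard.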

| SMILES | pIC50 |
| --- | --- |
| O=C1C(Cl)=C(Nc2ccccc2)C(=O)c2[nH]cnc21 | 5.26 |
| O=C1C(Cl)=C(Nc2cccc(Br)c2)C(=O)c2[nH]cnc21 | 5.80 |
| O=C1C(Br)=C(Nc2ccc(F)cc2)C(=O)c2[nH]cnc21 | 6.00 |
| O=C1C(Br)=C(Nc2cccc(I)c2)C(=O)c2[nH]cnc21 | 5.60 |
| Cc1nc2c([nH]1)C(=O)/C(=N/c1ccc(F)c(F)c1F)C(Cl)=C2O | 5.96 |
| COc1ccc(OC)c2[nH]cnc12 | < 4.00 |
| Cc1nc2c([nH]1)C(=O)/C(=N/c1ccccc1)C(Cl)=C2O | 6.10 |
| Cc1ccc(NC2=C(Br)C(=O)c3nc[nH]c3C2=O)cc1 | 6.00 |
| Cc1nc2c([nH]1)C(=O)/C(=N/c1cccc(Br)c1)C(Cl)=C2O | 6.00 |
| Cc1nc2c([nH]1)C(=O)/C(=N/c1ccc(F)cc1)C(Cl)=C2O | 5.52 |
| O=C1C(Cl)=C(Nc2ccccc2)C(=O)c2[nH]c(C(F)(F)F)nc21 | 4.30 |
| Cc1nc2c([nH]1)C(=O)/C(=N/c1cccc(Cl)c1)C(Cl)=C2O | 6.05 |
| O=C1C(Cl)=C(Nc2cccc(Cl)c2)C(=O)c2[nH]cnc21 | 5.85 |
| O=C1C(Cl)=C(Nc2cccc(I)c2)C(=O)c2[nH]cnc21 | 5.89 |
| O=C1C(Br)=C(Nc2ccc(Cl)cc2)C(=O)c2[nH]cnc21 | 5.40 |
| O=C1C(Br)=C(Nc2ccccc2)C(=O)c2[nH]cnc21 | 5.96 |
| O=C1C(Cl)=C(Nc2ccc(I)cc2)C(=O)c2[nH]c(C(F)(F)F)nc21 | 4.60 |
| O=C1C(Cl)=C(Nc2ccc(Cl)cc2)C(=O)c2[nH]c(C(F)(F)F)nc21 | 4.82 |

| SMILES | pIC50 |
| --- | --- |
| Cc1ccc(NC2=C(Cl)C(=O)c3nc(C(F)(F)F)[nH]c3C2=O)cc1 | 4.40 |
| COc1ccc(OC)c2[nH]c(C)nc12 | < 4.00 |
| O=C1C(Cl)=C(Nc2ccc(I)cc2)C(=O)c2[nH]cnc21 | 5.89 |
| O=C1C(Cl)=C(Nc2ccc(F)cc2)C(=O)c2[nH]c(C(F)(F)F)nc21 | 4.92 |
| Cc1nc2c([nH]1)C(=O)/C(=N/c1ccc(I)cc1)C(Cl)=C2O | 6.00 |
| O=C1C(Cl)=C(Nc2ccc(F)cc2)C(=O)c2[nH]cnc21 | 5.92 |
| Cc1nc2c([nH]1)C(=O)/C(=N/c1ccc(F)cc1F)C(Cl)=C2O | 5.92 |
| Cc1ccc(NC2=C(Cl)C(=O)c3nc[nH]c3C2=O)cc1 | 5.85 |
| O=C1C(Cl)=C(Nc2ccc(C(F)(F)F)cc2)C(=O)c2[nH]cnc21 | 5.60 |
| O=C1C(Cl)=C(Nc2ccc(C(F)(F)F)cc2)C(=O)c2[nH]c(C(F)(F)F)nc21 | 4.70 |
| Cc1ccc(NC2=C(Cl)C(=O)c3nc(C)[nH]c3C2=O)cc1 | 6.10 |
| Cc1nc2c([nH]1)C(=O)/C(=N/c1ccc(Cl)cc1)C(Cl)=C2O | 5.55 |
| O=C1C(Cl)=C(Nc2ccc(F)c(F)c2)C(=O)c2[nH]cnc21 | 5.96 |
| Cc1nc2c([nH]1)C(=O)/C(=N/c1ccc(Cl)cc1Cl)C(Cl)=C2O | 6.10 |
| O=C1C(Br)=C(Nc2ccc(C(F)(F)F)cc2)C(=O)c2[nH]cnc21 | 5.51 |
| Cc1nc2c([nH]1)C(=O)/C(=N/c1cccc(Cl)c1Cl)C(Cl)=C2O | 6.22 |
| Cc1nc2c([nH]1)C(=O)/C(=N/c1ccc(C(F)(F)F)cc1)C(Cl)=C2O | 6.22 |
| COc1c(C)c2c(c(O)c1C/C=C(\C)CCC(=O)O)C(=O)OC2 [MYCOPHENOLIC ACID] | 6.00 |

Source: ChEMBL document CHEMBL1147479, “Synthesis and biological evaluation of benzimidazole-4,7-diones that inhibit vascular smooth muscle cell proliferation” (Bioorg Med Chem Lett, 2004)
